Active and inactive are the calls of the source. The calls are words filed in the database; no cut-off is given here.
Tests used:
[1] = Tmax in BALB/c mice at 100 mg/kg, po; format: ADME, organism-based; design: dose 100 mg/kg, route oral; settings: mouse, in vivo
Outline: (§1)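 Balb/C mice, three dosed orally by gavage (5-20 mL/kg) and three intravenously; H3PO4 salts formulated as a phosphatidylcholine/water dispersion. Six blood samples collected, the last 4 h postdose. Plasma levels measured by HPLC (detection limit 0.5 µg/mL).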

[2] = Cmax in BALB/c mice at 100 mg/kg, po; format: ADME, organism-based; design: dose 100 mg/kg, route oral; settings: mouse, in vivo; outline: as §1
[3] = (§2) AUC in BALB/c mice at 100 mg/kg, po; format: ADME, organism-based, Plasma; design: dose 100 mg/kg, route oral; settings: BALB/c, mouse, plasma; outline: as §1
[4] = Half life in BALB/c mice at 10 mg/kg, iv; format: ADME, organism-based; design: dose 10 mg/kg, route intravenous; settings: mouse, in vivo; outline: as §1
[5] = tested on: Mus musculus; assay: Degradation of pRaf in murine N87 xenograft model at (2*200 mg/kg/day), po; format: functional, organism-based
Outline: (§3)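 Mice bearing N87 gastric tumor xenografts (high HER-2) given the H3PO4 salt orally at 2 × 200 or 2 × 100 mg/kg/day for 3 days. Reference arm received 17-AAG ip at 90 mg/kg once daily. Animals sacrificed 24 h after the last dose and client proteins in tumor lysates assessed by Western blot.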

[6] = Volume of distribution in BALB/c mice at 10 mg/kg, iv; format: ADME, organism-based; design: dose 10 mg/kg, route intravenous; settings: mouse, in vivo, read-out: Vdss; outline: as §1
[7] = tested on: Mus musculus; assay: Degradation of PI3K in murine N87 xenograft model at (2*200 mg/kg/day), po; format: functional, organism-based; outline: as §3
[8] = tested on: Mus musculus; assay: Upregulation of Hsp70 in murine N87 xenograft model at (2*200 mg/kg/day), po; format: functional, organism-based
[9] = tested on: Mus musculus; assay: Degradation of pAKT in murine N87 xenograft model at (2*200 mg/kg/day), po; format: functional, organism-based; outline: as §3
[10] = tested on: Mus musculus; assay: Tumor growth inhibition in murine xenograft model using N87 stomach cancer cell line at 200 mg/kg/day, po; format: functional, organism-based; settings: NCI-N87
Outline: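 Female nu/nu athymic mice, 6-8 weeks old, implanted sc in the flank with N87 tumor fragments (~2 mm³) or 5 × 10⁶ cells. Established tumors of 50-200 mm³ used, n = 6-10 per group. H3PO4 salt given orally at 1 × 200 or 2 × 100 mg/kg/day, 5 days/week; vehicle-dosed controls. Caliper volumes (l × w²)/2 taken twice weekly.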

[11] = tested on: MCF7; assay: Growth inhibition in breast cancer MCF7 cell line by MTS assay; format: functional, cell-based; settings: Homo sapiens
Outline: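 MCF-7 breast cancer cells exposed to compound for 5 days, then MTS added and formazan read at 490 nm. […] Values are the mean of at least three independent observations.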

[12] = tested on: Mus musculus; assay: Degradation of HER2 in murine N87 xenograft model at (2*200 mg/kg/day), po; format: functional, organism-based; outline: as §3
[13] = (§4) Bioavailability in BALB/c mice at 100 mg/kg, po; format: ADME, organism-based; settings: BALB/c, mouse, in vivo; outline: as §1
[14] = Clearance in BALB/c mice at 10 mg/kg, iv; format: ADME, organism-based; design: dose 10 mg/kg, route intravenous; settings: mouse, in vivo; outline: as §1
[15] = Half life in BALB/c mice at 100 mg/kg, po; format: ADME, organism-based; design: dose 100 mg/kg, route oral; settings: mouse, in vivo; outline: as §1
[16] = tested on: Mus musculus; assay: Degradation of pHER2 in murine N87 xenograft model at (2*200 mg/kg/day), po; format: functional, organism-based; outline: as §3
[17] = tested on: Mus musculus; assay: Degradation of pRaf in A549 tumor xenograft at 200 mg/kg, po; format: functional, organism-based; design: dose 200 mg/kg
Outline: (§5)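 Female nu/nu athymic mice (6-8 weeks old) carrying subcutaneous A549 lung cancer xenografts received a single oral gavage dose of the H₃PO₄ salt (200 mg/kg), formulated as a phosphatidylcholine/water dispersion. Mice were sacrificed at 6, 24 or 48 h, and tumors were harvested. HER-2, pHER-2, pAKT, pRaf and Hsp70 levels were assessed by Western blot.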

[18] = molecular target: Heat shock protein HSP 90-alpha (Homo sapiens) (UniProt P07900); assay: Hsp90 inhibition measured as HER-2 degradation in MCF-7 cells
[19] = tested on: Mus musculus; assay: Upregulation of Hsp70 in A549 tumor xenograft at 200 mg/kg, po; format: functional, organism-based; design: dose 200 mg/kg; outline: as §5
[20] = tested on: A549; assay: Degradation of pHER2 in A549 tumor xenograft at 200 mg/kg, po; format: functional, organism-based; design: dose 200 mg/kg; settings: Mus musculus; outline: as §5
[21] = tested on: Mus musculus; assay: Degradation of HER2 in A549 tumor xenograft at 200 mg/kg, po; format: functional, organism-based; design: dose 200 mg/kg; outline: as §5
[22] = tested on: Mus musculus; assay: Degradation of pAKT in A549 tumor xenograft at 200 mg/kg, po; format: functional, organism-based; design: dose 200 mg/kg; outline: as §5
[23] = tested on: Mus musculus; assay: as §2; format: ADME, organism-based, Plasma; design: dose 100 mg/kg, route oral; settings: in vivo; outline: as §1
[24] = tested on: Mus musculus; assay: as §4; format: ADME, organism-based; settings: in vivo; outline: as §1

COc1ccc(I)c(Sc2nc3c(N)ncnc3n2CCCNC(C)C)c1
Tmax [1]: 0.5 h
Cmax [2]: 4700 ng/mL
AUC [3]: 7500 ng·h/mL
half-life [4]: 4.2 h
Activity [5]: Active
Vd [6]: 22 L/kg
Activity [7]: inactive
Activity [8]: Active
Activity [9]: Active
Activity [10]: Active
IC50 [11]: 600 nM
Activity [12]: Active
bioavailability [13]: 55%
clearance [14]: 62 mL/min/kg
half-life [15]: 1.5 h
Activity [16]: Active

COc1ccc(I)c(Sc2nc3c(N)ncnc3n2CCNCC(C)(C)C)c1
Activity [10]: Active
IC50 [11]: 500 nM

COc1ccc(I)c(Sc2nc3c(N)ncnc3n2CCNCC(C)C)c1
Activity [17]: Active
IC50 [18]: 100 nM
Activity [19]: Active
IC50 [11]: 200 nM
Activity [20]: Active
Activity [21]: Active
Activity [22]: Active

C#CCCCn1c(Sc2cc(OC)ccc2I)nc2c(N)ncnc21
IC50 [11]: 700 nM

C#CCCCn1c(Sc2cc(OC)c(OC)c(OC)c2Cl)nc2c(N)nc(F)nc21
IC50 [11]: 1200 nM

CCC(C)NCCCn1c(Sc2cc(OC)ccc2I)nc2c(N)ncnc21 (stereo not drawn)
Tmax [1]: 0.5 h
Cmax [2]: 4800 ng/mL
AUC [23]: 380 µg·min/mL
half-life [4]: 1.3 h
Vd [6]: 3.4 L/kg
Activity [10]: Active
IC50 [11]: 200 nM
F [24]: 28%
half-life [15]: 0.7 h

COc1ccc(I)c(Sc2nc3c(N)ncnc3n2CCCNC(C)(C)C)c1
IC50 [11]: 200 nM

CCC(CC)NCCCn1c(Sc2cc(OC)ccc2I)nc2c(N)ncnc21
IC50 [11]: 200 nM

— ChEMBL document CHEMBL1148609, “Orally active purine-based inhibitors of the heat shock protein 90” (J Med Chem, 2006)
